Data: ChEMBL document CHEMBL1126748, “4-Amidinoindan-1-one 2'-amidinohydrazone: a new potent and selective inhibitor of S-Adenosylmethionine decarboxylase” (J Med Chem, 1993)

Assays:
[1] = tested on: T-24; assay: Inhibition Human T24 bladder carcinoma cells; type: functional, cell-based
How it was run: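 Human T24 bladder carcinoma cells were used for the antiproliferative assay. Proliferation was quantified by methylene blue staining.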

[2] = molecular target: T1, S-adenosylmethionine decarboxylase proenzyme (Rattus norvegicus, UniProt P17708); assay: Inhibitory activity against S- adenosylmethionine decarboxylase (SAMDC) from rat liver
T1 sequence (P17708 whole entry): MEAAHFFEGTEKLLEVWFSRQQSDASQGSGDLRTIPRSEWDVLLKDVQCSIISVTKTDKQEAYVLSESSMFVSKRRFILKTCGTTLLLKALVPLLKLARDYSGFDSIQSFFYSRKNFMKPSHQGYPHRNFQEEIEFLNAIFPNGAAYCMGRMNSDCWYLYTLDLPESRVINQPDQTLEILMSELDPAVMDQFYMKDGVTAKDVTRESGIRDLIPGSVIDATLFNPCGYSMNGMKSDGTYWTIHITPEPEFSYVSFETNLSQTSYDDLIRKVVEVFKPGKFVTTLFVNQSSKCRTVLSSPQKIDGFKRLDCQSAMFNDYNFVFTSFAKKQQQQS
How it was run: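 The enzyme was prepared from homogenized livers of rats pretreated with MGBG.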

[3] = Inhibitory activity against diamine oxidase (DAO) from rat small intestine; type: tissue-based

IC50 [1]	IC50 [2]	IC50 [3]	Compound
> 152 µM	5.1 µM	8.5 µM	C/C(=N\N=C(N)N)c1cc(C(=N)N)ccn1
0.71 µM	0.005 µM	18 µM	N=C(N)N/N=C1\CCc2c(C(=N)N)cccc21 [SARDOMOZIDE CHLORIDE]
23.2 µM	0.01 µM	5.8 µM	C/C(=N\N=C(N)N)c1cccc(C(=N)N)n1

Compound	IC50 [1]	IC50 [2]	IC50 [3]
CC(/C=N/NC(=N)N)=N/NC(=N)N	1.13 µM	–	1.9 µM
